We go through one compound from ChEMBL document CHEMBL4184319, “Fluorescent-Labeled Selective Adenosine A2B Receptor Antagonist Enables Competition Binding Assay by Flow Cytometry” (J Med Chem, 2018).

The structures appear in SMILES notation. pIC50, pKi: −log10 of the molar value. The source made the active and inactive calls. The calls are words filed in the database; no cut-off is given here.

The species named for data set [1] is Homo sapiens. In words: Selectivity ratio of Ki for recombinant human adenosine A1 receptor expressed in CHO cell membranes to Ki for recombinant human adenosine A2B receptor expressed in CHO cell membranes. The data set is classed as cell-based.
The target of data set [2] is T1, Adenosine receptor A2b (Homo sapiens, UniProt P29275).
T1 sequence (P29275 whole entry): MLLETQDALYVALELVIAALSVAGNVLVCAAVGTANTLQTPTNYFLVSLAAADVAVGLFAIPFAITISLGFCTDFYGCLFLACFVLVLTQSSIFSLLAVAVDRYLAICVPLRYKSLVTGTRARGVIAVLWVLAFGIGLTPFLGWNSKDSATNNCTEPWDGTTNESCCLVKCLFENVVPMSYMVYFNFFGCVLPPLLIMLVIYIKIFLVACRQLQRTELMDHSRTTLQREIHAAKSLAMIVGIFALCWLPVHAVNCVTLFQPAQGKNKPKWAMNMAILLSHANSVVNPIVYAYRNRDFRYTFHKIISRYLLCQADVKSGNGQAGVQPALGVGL
In words: Displacement of [3H]PSB-603 from recombinant human adenosine A2B receptor expressed in CHO cell membranes after 75 mins by liquid scintillation counting method. The essentials:
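[³H]PSB-603 (0.3 nM) used with CHO membranes expressing human, mouse or rat A2BAR, 75 min at rt. Membranes pre-incubated 10-15 min with ADA 0.12 IU/mL. Nonspecific binding defined with 10 µM DPCPX. DMSO 2.5 % final. Filtration on GF/B with ice-cold 50 mM Tris-HCl pH 7.4 containing 0.1 % BSA, then scintillation counting. Curves used 6-7 concentrations over 3 log units. At least three experiments.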
Background: In a radioligand displacement assay an active substance lowers the binding of a labelled ligand.

Data set [3] is described as follows: Binding affinity to wild type CHO cell membranes at 100 nM after 15 mins by confocal microscopic method. The conditions noted are these: chinese hamster, 0.25 h, 0.1 µM. The data set is classed as cell-based, Cricetulus griseus. The gist of the method: (§1)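 Live CHO cells stably expressing human A2BAR (or wild-type CHO as control) grown on chambered coverslips to about 80 % confluency. Incubated with fluorescent ligand (100 nM) for 15 min at 37°C, alone or after 30 min pre-incubation with PSB-603 (100 nM) or DPCPX (1 µM). Confocal laser scanning imaging with identical settings across conditions. Three similar experiments.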

Data set [4] in a line: Selectivity ratio of Ki for recombinant human adenosine A3 receptor expressed in CHO cell membranes to Ki for recombinant rat adenosine A2B receptor expressed in CHO cell membranes. The data set is classed as cell-based.
The target in data set [5] is T2, Adenosine receptor A2b (Homo sapiens) (UniProt P29275).
T2 sequence (whole entry): T1 sequence (P29275 whole entry)
Briefly: Binding affinity to recombinant human adenosine A2B receptor expressed in CHO cell membranes at 100 nM after 15 mins by confocal microscopic method. The data set is classed as cell-based. The gist of the method:
as §1

For data set [6], the species on record is Rattus norvegicus. Briefly: Selectivity ratio of Ki for adenosine A2A receptor in rat brain striatal membranes to Ki for recombinant rat adenosine A2B receptor expressed in CHO cell membranes. The data set is classed as cell-based.
Data set [7] deals with T3, Adenosine receptor A2b (Rattus norvegicus, UniProt P29276).
T3 sequence (P29276 whole entry): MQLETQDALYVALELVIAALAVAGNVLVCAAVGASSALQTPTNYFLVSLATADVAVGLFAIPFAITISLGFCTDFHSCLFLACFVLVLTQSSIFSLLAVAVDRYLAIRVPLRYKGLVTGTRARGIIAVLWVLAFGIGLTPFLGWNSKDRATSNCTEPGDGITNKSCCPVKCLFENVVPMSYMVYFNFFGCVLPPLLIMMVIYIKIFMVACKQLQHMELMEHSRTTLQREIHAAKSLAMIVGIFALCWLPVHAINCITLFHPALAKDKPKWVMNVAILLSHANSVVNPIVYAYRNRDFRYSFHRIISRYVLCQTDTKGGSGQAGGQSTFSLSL
In words: Displacement of [3H]PSB-603 from recombinant rat adenosine A2B receptor expressed in CHO cell membranes after 75 mins by liquid scintillation counting method. The gist of the method: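 Membranes pre-incubated 10-15 min with ADA 0.12 IU/mL. DMSO 2.5 % final. Filtration on GF/B with ice-cold 50 mM Tris-HCl pH 7.4 containing 0.1 % BSA, then scintillation counting. Curves used 6-7 concentrations over 3 log units. At least three experiments.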

Data set [8] has as its target Adenosine receptor A2a (Rattus norvegicus, UniProt P30543). In words: Displacement of [3H]MSX-2 from adenosine A2A receptor in rat brain striatal membranes after 30 mins by liquid scintillation counting method. The data set is classed as cell membranes, Striatum, Membrane. The essentials:
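[³H]MSX-2 (1 nM) used with rat striatal or human A2A-HEK membranes, 30 min at rt. Membranes pre-incubated 10-15 min with ADA 0.12 IU/mL. DMSO 2.5 % final. GF/B filtration, then scintillation counting. Curves used 6-7 concentrations over 3 log units. At least three experiments, in duplicate (human) or triplicate (rat).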

Data set [9] deals with T1, Adenosine receptor A2b. Briefly: Antagonist activity at recombinant human adenosine A2B receptor expressed in CHO cell membranes assessed as inhibition of NECA-induced cAMP accumulation preincubated for 1 hr followed by NECA induction measured after 5 mins in presence of [3H]cAMP and bovine cAMP-binding protein by liquid scintillation counting method. The data set is classed as functional. The essentials:
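CHO cells stably expressing human A2BAR, pre-incubated with antagonist dilutions for 1 h at 37°C, then stimulated with NECA (10 µM final) for 5 min at 37°C. Reaction stopped with hot (90 °C) lysis solution (4 mM EDTA, 0.01 % Triton X100). cAMP quantified by radioactive competition with [³H]cAMP and bovine adrenal cAMP-binding protein. Response expressed as % of NECA response without antagonist. Means ± SEM, three independent experiments in duplicate.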
For orientation: Changes in cAMP serve as a functional read-out for many G protein-coupled receptors.

Data set [10] can be described thus: Selectivity ratio of Ki for adenosine A2A receptor in rat brain striatal membranes to Ki for recombinant mouse adenosine A2B receptor expressed in CHO cell membranes. The data set is classed as cell-based.
Data set [11] concerns the target Adenosine receptor A2a (Homo sapiens, UniProt P29274). In words: Displacement of [3H]MSX-2 from recombinant human adenosine A2A receptor expressed in HEK cell membranes after 30 mins by liquid scintillation counting method. The essentials:
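[³H]MSX-2 (1 nM) used with rat striatal or human A2A-HEK membranes, 30 min at rt. Membranes pre-incubated 10-15 min with ADA 0.12 IU/mL. Nonspecific binding defined with 10 µM CGS15943. DMSO 2.5 % final. GF/B filtration, then scintillation counting. Curves used 6-7 concentrations over 3 log units. At least three experiments, in duplicate (human) or triplicate (rat).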

Sequence of Adenosine receptor A2a (Rattus norvegicus, UniProt P30543) (P30543 whole entry): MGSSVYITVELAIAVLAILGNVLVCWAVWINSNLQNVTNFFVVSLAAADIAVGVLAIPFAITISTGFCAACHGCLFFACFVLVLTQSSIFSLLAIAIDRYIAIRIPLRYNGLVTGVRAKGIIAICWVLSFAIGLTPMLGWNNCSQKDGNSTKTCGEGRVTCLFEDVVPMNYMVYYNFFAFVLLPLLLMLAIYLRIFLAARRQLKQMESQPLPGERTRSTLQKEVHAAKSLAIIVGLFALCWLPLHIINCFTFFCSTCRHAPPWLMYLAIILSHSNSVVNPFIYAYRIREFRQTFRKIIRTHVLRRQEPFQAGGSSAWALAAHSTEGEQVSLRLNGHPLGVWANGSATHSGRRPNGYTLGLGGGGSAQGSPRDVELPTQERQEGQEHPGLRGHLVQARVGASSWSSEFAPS
Sequence of Adenosine receptor A2a (Homo sapiens, UniProt P29274) (P29274 whole entry): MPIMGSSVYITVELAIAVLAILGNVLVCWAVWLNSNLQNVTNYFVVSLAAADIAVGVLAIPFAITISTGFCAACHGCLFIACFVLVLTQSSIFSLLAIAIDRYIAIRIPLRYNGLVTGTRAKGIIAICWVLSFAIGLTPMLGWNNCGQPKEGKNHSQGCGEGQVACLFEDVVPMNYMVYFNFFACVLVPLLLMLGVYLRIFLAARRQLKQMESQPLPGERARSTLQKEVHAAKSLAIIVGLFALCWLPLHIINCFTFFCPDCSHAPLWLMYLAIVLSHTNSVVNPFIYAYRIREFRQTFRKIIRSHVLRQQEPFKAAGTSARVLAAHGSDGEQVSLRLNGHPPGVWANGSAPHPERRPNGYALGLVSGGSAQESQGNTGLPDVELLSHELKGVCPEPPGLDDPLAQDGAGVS

For the compound `CCCn1c(=O)[nH]c2nc(-c3ccc(OCC(=O)NCCC4=C5C(C)=CC(C)=[N+]5[B-](F)(F)n5c(C)cc(C)c54)cc3)[nH]c2c1=O`, the Ratio Ki is over 1000 in [1], over 1000 in [4], over 150 in data set [6] and over 150 in data set [10]. Moreover, the pKi (usually −log10 of the Ki, conventionally taken in molar units) was 8.74 in data set [2], 9.74 in data set [7], under 5.00 in data set [8] and under 5.00 in data set [11]. Besides, in [3], the Activity entry was “Not Active”. Also, in data set [5], the outcome was Active. Further, the negative logarithm of the IC50 (pIC50) (usually the IC50 on a negative log10 scale, so that one unit is a factor of ten) in data set [9] is 6.58.
